PglD inh – blocks C. jejuni PglD acetyltransferase activity | purified PglD enzyme, DTNB colorimetric CoA detection | AID 602405 | 0.098% of 360,000 active | inhibition, % at 12.5 µM; in the data active means inhibition above about 16%, passing the limit was not always enough
SR-BI DiI inh – blocks mouse SR-BI lipid uptake from DiI-HDL. inhibition, % at 12.5 µM. Q61009. 0.96% of 320,000 active. AID 488896. ldlA[mSR-BI] CHO cells, DiI-HDL uptake fluorescence, 3 h;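 active means mean replicate inhibition of at least 70% and a set share of replicates each scoring 70 or more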;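 further: 0% = median of neutral control wells and 100% = median of positive control wells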
Target sequence (Q61009 whole entry, looked up): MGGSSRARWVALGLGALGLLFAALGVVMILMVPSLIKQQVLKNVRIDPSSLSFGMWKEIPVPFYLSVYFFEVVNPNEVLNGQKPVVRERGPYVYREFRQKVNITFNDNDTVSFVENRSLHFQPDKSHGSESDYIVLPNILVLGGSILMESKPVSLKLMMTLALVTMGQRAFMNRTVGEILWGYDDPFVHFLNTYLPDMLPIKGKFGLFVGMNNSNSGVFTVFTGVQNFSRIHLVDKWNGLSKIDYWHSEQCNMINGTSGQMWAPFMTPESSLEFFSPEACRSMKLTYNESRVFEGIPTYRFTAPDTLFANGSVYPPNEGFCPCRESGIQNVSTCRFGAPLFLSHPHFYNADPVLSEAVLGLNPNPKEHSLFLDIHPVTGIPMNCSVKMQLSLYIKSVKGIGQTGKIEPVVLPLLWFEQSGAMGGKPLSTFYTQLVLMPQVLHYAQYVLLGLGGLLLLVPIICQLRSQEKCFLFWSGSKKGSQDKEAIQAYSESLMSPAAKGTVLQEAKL
SR-BI uptake up – activators of SR-BI mediated HDL lipid uptake; CHO ldlA[mSR-BI] cells, DiI-HDL uptake fluorescence, 3 h; 100 = double the neutral-control signal; activation, % at 12.5 µM; 0.096% of 320,000 active; AID 504775;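 active means mean replicate activation of at least 60% and every replicate at or above 60%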;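 further: 0% = median plate neutral-control signal and 100% = twice that signal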
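Assay system: LDL receptor-deficient CHO ldlA cells overexpressing murine SR-BI / Medium: BSA-supplemented, HEPES-buffered Ham's F12, pH 7.4 / Probe or stimulus: DiI-labelled HDL at 10 µg/mL final / Timing: compound with DiI-HDL co-incubation, 3 h at 37 °C / Technique: bottom-read cell fluorescence after medium removal, ex 550/em 595 nm / Measure: HDL uptake via cellular fluorescence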
Rtt109 Vps75 – blocks Candida albicans Rtt109/Vps75 acetyltransferase activity | Q5AAJ8 | inhibition, % at 34.9 µM | purified Rtt109/Vps75, ThioGlo CoA-SH fluorescence, 4 h | AID 540336 | 0.16% of 330,000 active;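 active means inhibition of at least 50% in every replicate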
N-glyco inh – blocks N-linked glycosylation in D54 reporter cells; reporter increase, % at 12.5 µM; 0.23% of 360,000 active; D54 ERlucT glycosylation luciferase reporter, 24 h; percent of 100 nM tunicamycin response;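 active means mean luciferase reporter signal, scaled so untreated is 0 and the glycosylation-blocking control 100, at or above a set limit in every replicate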;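 further: luciferase carries N-glycosylation sites so blocking glycosylation raises the light; 0% = median of neutral control wells and 100% = median of 100 nM tunicamycin wells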
HIV Env fusion – HIV envelope-mediated fusion inhibition; AID 651610; 1.1% of 360,000 active; inhibition, % at 12.3 µM; HeLa-JRFL Env/CEM21 cell fusion, luciferase;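 active means mean replicate inhibition score of at least 50 and every replicate individually at or above 50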;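 further: 0% = plate neutral controls and 100% = maraviroc near 300 nM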
* = called active by the depositor; i = inactive; ? = inconclusive; . = no result given; [ ] = dose if it differs, or a comment. Compounds with a hit are over-represented: about 1.9% of the library has one in this group of screens.

SMILES	PglD inh	SR-BI DiI inh	SR-BI uptake up	Rtt109 Vps75	N-glyco inh	HIV Env fusion
C[C@H](CO)N1C[C@H](C)[C@H](CN(C)C(=O)Nc2ccc(C(F)(F)F)cc2)Oc2ccc(NC(=O)NC3CCCCC3)cc2C1=O	-2	.	.	.	.	?
CCCCCCNC(=O)CNC(=S)N(Cc1cccs1)C1CCCCC1	-1	-6	6	-4	-2	59*
COc1ccccc1-c1ccc2c(c1)C(C)(Cc1cccc(C#N)c1)C(=O)N2 (centres undefined)	5	.	.	.	-4	101*
CC1(Cc2ccc(Cl)cc2)C(=O)Nc2ccc(S(=O)(=O)NC3CCCCC3)cc21 (centres undefined)	4	.	.	.	-5	91*
COc1ccc(-c2csc(NC(=S)NC(=O)/C=C/c3ccc(C(C)C)cc3)n2)cc1OC	-5	75*	-75	2	-9	7
COc1ccc(N2CCN(C(=O)CNC(=O)c3cn(-c4ccccc4OC)c(=O)c4ccccc34)CC2)cc1	.	74*	-74	-3	-1	4
COc1ccc(C(=O)Nc2nc3cc(OC)c(OC)cc3c(=O)[nH]2)cc1	1	86*	-86	-6	1	-100
COc1cccc(CNC(=O)C[C@@H]2CC[C@H](NC(C)=O)[C@@H](CO)O2)c1	-5	.	.	.	.	15[16.7 µM]
CCC(/C=C1\Sc2ccc(OC)cc2N1CCO)=C\c1sc2ccc(OC)cc2[n+]1CCO	-1	30	-30	114*	-9	-18
O=C1c2cccnc2C(Nc2ccc(S(=O)(=O)N3CCCCC3)cc2)N1Cc1ccccc1 (centres undefined)	.	-13	13	2	1	84*
C[C@@H]1CN([C@H](C)CO)C(=O)c2cc(NS(=O)(=O)c3cn(C)cn3)ccc2O[C@H]1CN(C)Cc1ccc(C(=O)Nc2ccccc2N)cc1	3	.	.	.	.	.
C[C@H](CO)N1C[C@H](C)[C@H](CN(C)C(=O)Nc2cccc3ccccc23)Oc2ncc(-c3ccc(F)cc3)cc2C1=O	-4	.	.	.	.	39*[16.7 µM]
O=C1/C(=C/c2ccc(F)cc2)SC(=S)N1CC(=O)N1CCCCC1c1cccnc1 (centres undefined)	-1	24	-24	53*	-7	-1
O=C(O)C[C@H]1CC[C@H]2[C@@H](COC[C@H](O)CN2S(=O)(=O)c2ccc(F)cc2)O1	0	.	.	.	.	.
COc1cccc(-c2cnc3c(c2)C(=O)N([C@@H](C)CO)C[C@@H](C)[C@H](CN(C)Cc2ccncc2)O3)c1	3	.	.	.	.	3[16.7 µM]
COCCNc1c2c(nc3ccccc13)CCC2	2	-17	17	0	2	-5
Cc1ccc(NC(=O)c2ccc(-c3nn(C)c(=O)c4ccccc34)cc2)cc1	0	55	-55	-19	-3	75*
O=C(Nc1ccc(N2CCCC2)cc1)c1ccccc1[N+](=O)[O-]	-1	8	-8	1	0	-13
C/C(=N\NC(=O)COc1ccccc1[N+](=O)[O-])c1cccc(NC(=O)c2ccncc2)c1	-3	81*	-81	-2	-1	-25
C[C@@H]1CN([C@@H](C)CO)C(=O)Cc2cc(NC(=O)Nc3ccc(F)cc3)ccc2O[C@H]1CN(C)Cc1ccc(C(F)(F)F)cc1	.	.	.	.	.	69*[16.7 µM]
O=C(COC(=O)c1cc(S(=O)(=O)N2CCCCC2)ccc1Cl)NC1CCCCC1	2	.	.	.	2	25
COc1ccc(Br)cc1/C=C/C(=O)Nc1c(C)cccc1C	.	62	-62	1	-1	-18
Cc1nonc1CN(C)C(=O)CC1C(=O)NCCN1Cc1c(F)cccc1Cl (centres undefined)	14	8	-8	1	0	-14
CC(=O)c1cccc(Nc2nc(-c3cccc([N+](=O)[O-])c3)cs2)c1	-5	66	-66	3	0	72*
CCc1ccc(-c2nnn(CCC#N)n2)cc1	2	-6	6	-20	-3	0

High-throughput results (PubChem BioAssay)
